ChEMBL document CHEMBL1138520, “Molecular and conformational determinants of pituitary adenylate cyclase-activating polypeptide (PACAP) for activation of the PAC1 receptor” (J Med Chem, 2009)
The source made the active and inactive calls. The rule behind the calls is not given here. Where a SMILES comes first, the peptide text is derived from it. [ ]: non-standard residue; d: D form. Cha = N[C@@H](CC1CCCCC1)C(=O)O

How the values were obtained:
[1] = target: T1, Pituitary adenylate cyclase-activating polypeptide type I receptor (Homo sapiens, UniProt P41586); assay: Agonist activity at human recombinant PAC1 receptor expressed in CHO cells assessed as PACAP38-induced calcium mobilization at 1 uM by FLIPR assay; format: functional, cell-based
Target sequence in this assay (P41586 whole entry): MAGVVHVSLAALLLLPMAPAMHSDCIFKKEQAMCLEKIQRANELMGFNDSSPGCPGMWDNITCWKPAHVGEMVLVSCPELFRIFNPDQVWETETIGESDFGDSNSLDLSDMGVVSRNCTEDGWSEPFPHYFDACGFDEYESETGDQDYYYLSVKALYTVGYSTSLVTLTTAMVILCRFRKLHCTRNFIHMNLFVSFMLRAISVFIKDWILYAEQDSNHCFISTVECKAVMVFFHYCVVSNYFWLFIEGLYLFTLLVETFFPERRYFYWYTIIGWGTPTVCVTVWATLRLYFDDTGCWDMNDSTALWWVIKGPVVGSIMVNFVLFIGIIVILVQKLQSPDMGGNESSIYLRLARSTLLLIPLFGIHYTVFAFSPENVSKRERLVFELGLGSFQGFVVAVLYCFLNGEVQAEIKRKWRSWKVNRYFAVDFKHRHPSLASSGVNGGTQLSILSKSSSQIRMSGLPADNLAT

[2] = target: T1, Pituitary adenylate cyclase-activating polypeptide type I receptor; assay: Displacement of [125I]Ac-PACAP27 from human recombinant PAC1 receptor expressed in CHO cells by gamma- counter; format: cell-based
Target sequence in this assay (P41586 whole entry): as above

[3] = target: T1, Pituitary adenylate cyclase-activating polypeptide type I receptor; assay: Agonist activity at human recombinant PAC1 receptor expressed in CHO cells assessed as PACAP38-induced calcium mobilization at 1 uM by FLIPR assay relative to PACAP38; format: functional, cell-based
Target sequence in this assay (P41586 21-468 limits assumed): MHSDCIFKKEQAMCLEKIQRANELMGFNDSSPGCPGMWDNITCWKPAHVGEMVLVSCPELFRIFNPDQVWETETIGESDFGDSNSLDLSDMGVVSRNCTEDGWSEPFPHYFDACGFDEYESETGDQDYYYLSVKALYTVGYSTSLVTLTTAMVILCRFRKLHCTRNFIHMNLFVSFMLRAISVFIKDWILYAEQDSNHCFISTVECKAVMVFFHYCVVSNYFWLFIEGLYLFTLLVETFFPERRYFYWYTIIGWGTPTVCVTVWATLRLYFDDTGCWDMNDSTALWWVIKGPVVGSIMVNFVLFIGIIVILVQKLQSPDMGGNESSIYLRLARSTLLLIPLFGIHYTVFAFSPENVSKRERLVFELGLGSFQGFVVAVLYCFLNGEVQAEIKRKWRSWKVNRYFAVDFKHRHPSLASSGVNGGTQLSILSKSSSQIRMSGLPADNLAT

[4] = target: T1, Pituitary adenylate cyclase-activating polypeptide type I receptor; assay: Agonist activity at human recombinant PAC1 receptor expressed in CHO cells assessed as PACAP38-induced calcium mobilization by FLIPR assay; format: functional, cell-based
Procedure, shortened: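 CHO cells stably expressing recombinant human PAC1, plated 24 h before assay, loaded with fluo-4 AM for 60 min at 37 °C in the dark, then rinsed into HBSS for 15 min at 37 °C. EC50 and efficacy came from nonlinear regression; 4-10 independent assays in duplicate.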
Target sequence in this assay (P41586 whole entry): as the sequence (P41586 whole entry) above

[5] = target: T1, Pituitary adenylate cyclase-activating polypeptide type I receptor; assay: Agonist activity at human recombinant PAC1 receptor expressed in CHO cells assessed as PACAP38-induced calcium mobilization by FLIPR assay relative to PACAP38; format: functional, cell-based
Procedure, shortened: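 CHO cells stably expressing recombinant human PAC1, plated 24 h before assay, loaded with fluo-4 AM for 60 min at 37 °C in the dark, then rinsed into HBSS for 15 min at 37 °C. Peptide was added 18 s into a 150 s read (ex 480/em 525 nm), at final concentrations of 1 × 10-12 to 1 × 10^-5 M. Response was normalised to 1 × 10^-5 M PACAP38 on each plate. EC50 and efficacy came from nonlinear regression; 4-10 independent assays in duplicate.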
Target sequence in this assay (P41586 21-468 limits assumed): as the sequence (P41586 21-468 limits assumed) above

SMILES	EC50 [1]	IC50 [2] [nM]	Emax [3]	EC50 [4] [nM]	Emax [5] [%]
CC[C@H](C)[C@H](NC(=O)CNC(=O)[C@H](CC(=O)O)NC(=O)[C@H](CO)NC(=O)[C@@H](N)Cc1cnc[nH]1)C(=O)N(C)[C@@H](Cc1ccccc1)C(=O)N[C@H](C(=O)N[C@@H](CC(=O)O)C(=O)N[C@@H](CO)C(=O)N[C@@H](Cc1ccc(O)cc1)C(=O)N[C@@H](CO)C(=O)N[C@@H](CCCNC(=N)N)C(=O)N[C@@H](Cc1ccc(O)cc1)C(=O)N[C@@H](CCCNC(=N)N)C(=O)N[C@@H](CCCCN)C(=O)N[C@@H](CCC(N)=O)C(=O)N[C@@H](CCSC)C(=O)N[C@@H](C)C(=O)N[C@H](C(=O)N[C@@H](CCCCN)C(=O)N[C@@H](CCCCN)C(=O)N[C@@H](Cc1ccc(O)cc1)C(=O)N[C@@H](CC(C)C)C(=O)N[C@@H](C)C(=O)N[C@@H](C)C(=O)N[C@H](C(=O)N[C@@H](CC(C)C)C(=O)NCC(=O)N[C@@H](CCCCN)C(=O)N[C@@H](CCCNC(=N)N)C(=O)N[C@@H](Cc1ccc(O)cc1)C(=O)N[C@@H](CCCCN)C(=O)N[C@@H](CCC(N)=O)C(=O)N[C@@H](CCCNC(=N)N)C(=O)N[C@H](C(=O)N[C@@H](CCCCN)C(=O)N[C@@H](CC(N)=O)C(=O)N[C@@H](CCCCN)C(N)=O)C(C)C)C(C)C)C(C)C)[C@@H](C)O	Not Active	1280	inactive	–	–
CSCC[C@H](NC(=O)[C@H](CCC(N)=O)NC(=O)[C@H](CCCCN)NC(=O)[C@H](CCCNC(=N)N)NC(=O)[C@H](Cc1ccc(O)cc1)NC(=O)[C@H](CCCNC(=N)N)NC(=O)[C@H](CO)NC(=O)[C@H](Cc1ccc(O)cc1)NC(=O)[C@H](CO)NC(=O)[C@H](CC(=O)O)NC(=O)[C@@H](NC(=O)[C@H](Cc1ccccc1)NC(=O)[C@H](CC(C)C)N1CC[C@H](NC(=O)[C@H](CC(=O)O)NC(=O)[C@H](CO)NC(=O)[C@@H](N)Cc2cnc[nH]2)C1=O)[C@@H](C)O)C(=O)N[C@@H](C)C(=O)N[C@H](C(=O)N[C@@H](CCCCN)C(=O)N[C@@H](CCCCN)C(=O)N[C@@H](Cc1ccc(O)cc1)C(=O)N[C@@H](CC(C)C)C(=O)N[C@@H](C)C(=O)N[C@@H](C)C(=O)N[C@H](C(=O)N[C@@H](CC(C)C)C(N)=O)C(C)C)C(C)C	–	1980	–	1030	54.1
CC[C@H](C)[C@H](NC(=O)CNC(=O)[C@H](CC(=O)O)NC(=O)[C@H](CO)NC(=O)[C@@H](N)Cc1cnc[nH]1)C(=O)N[C@@H](Cc1ccccc1)C(=O)N(C)[C@H](C(=O)N[C@@H](CC(=O)O)C(=O)N[C@@H](CO)C(=O)N[C@@H](Cc1ccc(O)cc1)C(=O)N[C@@H](CO)C(=O)N[C@@H](CCCNC(=N)N)C(=O)N[C@@H](Cc1ccc(O)cc1)C(=O)N[C@@H](CCCNC(=N)N)C(=O)N[C@@H](CCCCN)C(=O)N[C@@H](CCC(N)=O)C(=O)N[C@@H](CCSC)C(=O)N[C@@H](C)C(=O)N[C@H](C(=O)N[C@@H](CCCCN)C(=O)N[C@@H](CCCCN)C(=O)N[C@@H](Cc1ccc(O)cc1)C(=O)N[C@@H](CC(C)C)C(=O)N[C@@H](C)C(=O)N[C@@H](C)C(=O)N[C@H](C(=O)N[C@@H](CC(C)C)C(=O)NCC(=O)N[C@@H](CCCCN)C(=O)N[C@@H](CCCNC(=N)N)C(=O)N[C@@H](Cc1ccc(O)cc1)C(=O)N[C@@H](CCCCN)C(=O)N[C@@H](CCC(N)=O)C(=O)N[C@@H](CCCNC(=N)N)C(=O)N[C@H](C(=O)N[C@@H](CCCCN)C(=O)N[C@@H](CC(N)=O)C(=O)N[C@@H](CCCCN)C(N)=O)C(C)C)C(C)C)C(C)C)[C@@H](C)O	–	1010	–	1010	40
CC[C@H](C)[C@H](NC(=O)CNC(=O)[C@H](CC(=O)O)NC(=O)[C@H](CO)NC(=O)[C@@H](N)Cc1cnc[nH]1)C(=O)N[C@@H](CC1CCCCC1)C(=O)N[C@H](C(=O)N[C@@H](CC(=O)O)C(=O)N[C@@H](CO)C(=O)N[C@@H](Cc1ccc(O)cc1)C(=O)N[C@@H](CO)C(=O)N[C@@H](CCCNC(=N)N)C(=O)N[C@@H](Cc1ccc(O)cc1)C(=O)N[C@@H](CCCNC(=N)N)C(=O)N[C@@H](CCCCN)C(=O)N[C@@H](CCC(N)=O)C(=O)N[C@@H](CCSC)C(=O)N[C@@H](C)C(=O)N[C@H](C(=O)N[C@@H](CCCCN)C(=O)N[C@@H](CCCCN)C(=O)N[C@@H](Cc1ccc(O)cc1)C(=O)N[C@@H](CC(C)C)C(=O)N[C@@H](C)C(=O)N[C@@H](C)C(=O)N[C@H](C(=O)N[C@@H](CC(C)C)C(=O)NCC(=O)N[C@@H](CCCCN)C(=O)N[C@@H](CCCNC(=N)N)C(=O)N[C@@H](Cc1ccc(O)cc1)C(=O)N[C@@H](CCCCN)C(=O)N[C@@H](CCC(N)=O)C(=O)N[C@@H](CCCNC(=N)N)C(=O)N[C@H](C(=O)N[C@@H](CCCCN)C(=O)N[C@@H](CC(N)=O)C(=O)N[C@@H](CCCCN)C(N)=O)C(C)C)C(C)C)C(C)C)[C@@H](C)O (H-HSDGI[Cha]TDSYSRYRKQMAVKKYLAAVLGKRYKQRVKNK-NH2)	–	6.6	–	2.6	97.7

Continued, values first:

EC50 [1]	IC50 [2] [nM]	Emax [3]	EC50 [4] [nM]	Emax [5] [%]	SMILES
Not Active	3590	inactive	–	–	CC[C@H](C)[C@H](NC(=O)CNC(=O)[C@H](CC(=O)O)NC(=O)[C@H](CO)NC(=O)[C@@H](N)Cc1cnc[nH]1)C(=O)N1Cc2ccccc2C1C(=O)N[C@H](C(=O)N[C@@H](CC(=O)O)C(=O)N[C@@H](CO)C(=O)N[C@@H](Cc1ccc(O)cc1)C(=O)N[C@@H](CO)C(=O)N[C@@H](CCCNC(=N)N)C(=O)N[C@@H](Cc1ccc(O)cc1)C(=O)N[C@@H](CCCNC(=N)N)C(=O)N[C@@H](CCCCN)C(=O)N[C@@H](CCC(N)=O)C(=O)N[C@@H](CCSC)C(=O)N[C@@H](C)C(=O)N[C@H](C(=O)N[C@@H](CCCCN)C(=O)N[C@@H](CCCCN)C(=O)N[C@@H](Cc1ccc(O)cc1)C(=O)N[C@@H](CC(C)C)C(=O)N[C@@H](C)C(=O)N[C@@H](C)C(=O)N[C@H](C(=O)N[C@@H](CC(C)C)C(N)=O)C(C)C)C(C)C)[C@@H](C)O (some centres undefined)
Not Active	268	inactive	–	–	CC[C@H](C)[C@H](NC(=O)CNC(=O)[C@H](CC(=O)O)NC(=O)[C@H]1CCCN1C(=O)[C@@H](N)Cc1cnc[nH]1)C(=O)N[C@@H](Cc1ccccc1)C(=O)N[C@H](C(=O)N[C@@H](CC(=O)O)C(=O)N[C@@H](CO)C(=O)N[C@@H](Cc1ccc(O)cc1)C(=O)N[C@@H](CO)C(=O)N[C@@H](CCCNC(=N)N)C(=O)N[C@@H](Cc1ccc(O)cc1)C(=O)N[C@@H](CCCNC(=N)N)C(=O)N[C@@H](CCCCN)C(=O)N[C@@H](CCC(N)=O)C(=O)N[C@@H](CCSC)C(=O)N[C@@H](C)C(=O)N[C@H](C(=O)N[C@@H](CCCCN)C(=O)N[C@@H](CCCCN)C(=O)N[C@@H](Cc1ccc(O)cc1)C(=O)N[C@@H](CC(C)C)C(=O)N[C@@H](C)C(=O)N[C@@H](C)C(=O)N[C@H](C(=O)N[C@@H](CC(C)C)C(N)=O)C(C)C)C(C)C)[C@@H](C)O
–	8.2	–	9.7	96.3	CC[C@H](C)[C@H](NC(=O)CNC(=O)[C@H](CC(=O)O)NC(=O)[C@H](CO)NC(=O)[C@H](Cc1cnc[nH]1)NC(C)=O)C(=O)N[C@@H](Cc1ccccc1)C(=O)N[C@H](C(=O)N[C@@H](CC(=O)O)C(=O)N[C@@H](CO)C(=O)N[C@@H](Cc1ccc(O)cc1)C(=O)N[C@@H](CO)C(=O)N[C@@H](CCCNC(=N)N)C(=O)N[C@@H](Cc1ccc(O)cc1)C(=O)N[C@@H](CCCNC(=N)N)C(=O)N[C@@H](CCCCN)C(=O)N[C@@H](CCC(N)=O)C(=O)N[C@@H](CCSC)C(=O)N[C@@H](C)C(=O)N[C@H](C(=O)N[C@@H](CCCCN)C(=O)N[C@@H](CCCCN)C(=O)N[C@@H](Cc1ccc(O)cc1)C(=O)N[C@@H](CC(C)C)C(=O)N[C@@H](C)C(=O)N[C@@H](C)C(=O)N[C@H](C(=O)N[C@@H](CC(C)C)C(N)=O)C(C)C)C(C)C)[C@@H](C)O
–	1770	–	1810	34.5	CC[C@H](C)[C@@H](C(=O)N[C@@H](Cc1ccccc1)C(=O)N[C@H](C(=O)N[C@@H](CC(=O)O)C(=O)N[C@@H](CO)C(=O)N[C@@H](Cc1ccc(O)cc1)C(=O)N[C@@H](CO)C(=O)N[C@@H](CCCNC(=N)N)C(=O)N[C@@H](Cc1ccc(O)cc1)C(=O)N[C@@H](CCCNC(=N)N)C(=O)N[C@@H](CCCCN)C(=O)N[C@@H](CCC(N)=O)C(=O)N[C@@H](CCSC)C(=O)N[C@@H](C)C(=O)N[C@H](C(=O)N[C@@H](CCCCN)C(=O)N[C@@H](CCCCN)C(=O)N[C@@H](Cc1ccc(O)cc1)C(=O)N[C@@H](CC(C)C)C(=O)N[C@@H](C)C(=O)N[C@@H](C)C(=O)N[C@H](C(=O)N[C@@H](CC(C)C)C(N)=O)C(C)C)C(C)C)[C@@H](C)O)N(C)C(=O)CNC(=O)[C@H](CC(=O)O)NC(=O)[C@H](CO)NC(=O)[C@@H](N)Cc1cnc[nH]1
